Source: PubChem BioAssay
A selection: hits, their analogues and other compounds. The true share with any hit is near 1.3%.
proCasp7 act = counter-screen: procaspase-7 (human) activation | P55210 | recombinant procaspase-7, Ac-DEVD-pNA absorbance 405 nm; D23A/D198A/D206A triple mutant, cannot self-cleave; scale: DMSO 0, 5 µM enzyme 100 | activation, % at 8.5 µM | 0.093% of 330,000 active | AID 463210;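 active means percent activation above the screen-wide mean plus 3 SD, cut at about 25% in these data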
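signal = Epi-absorbance of released pNA at 405 nm, two timepoints | assay system = Uncleavable procaspase-7 mutant enzyme | reagent = Ac-DEVD-pNA substrate, 400 µM as added | times = 1 h enzyme–compound preincubation and 2 h substrate reaction, both 25 °C | benchmarks = low DMSO alone, high DMSO plus 5 µM PC-7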
proCasp3 act = activates human procaspase-3; P42574; recombinant procaspase-3 D3A, Ac-DEVD-pNA absorbance 405 nm; activation, % at 8.5 µM; 0.11% of 330,000 active; AID 463141;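 active means activation above the mean of all tested compounds plus 3 SD, cut at about 21% in these data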;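 further: 0% = DMSO alone and 100% = DMSO wells spiked with extra 5 µM PC-3 D3A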
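Assay system – Procaspase-3 D3A mutant, all three cleavage aspartates alanine · Controls – DMSO-only low control, 5 µM PC-3 D3A high control · Schedule – 1 h compound preincubation, 2 h substrate hydrolysis at 25 °C · Signal – 405 nm absorbance of p-nitroaniline, reads at 0 and 120 min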
CHT inh = human CHT choline transport inhibition. B-score at 10 µM. CHT-expressing cells, membrane potential dye, choline response; active compounds read low. 0.86% of 310,000 active. AID 488975;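 active means B-score over 3 SD under the library average, and starting fluorescence ratio not unusually high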;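 further: choline stimulus applied at its EC90 after an EC20 pre-addition; B-score computed on integrated fluorescence ratio after choline addition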
Target sequence (Q9GZV3 whole entry, looked up): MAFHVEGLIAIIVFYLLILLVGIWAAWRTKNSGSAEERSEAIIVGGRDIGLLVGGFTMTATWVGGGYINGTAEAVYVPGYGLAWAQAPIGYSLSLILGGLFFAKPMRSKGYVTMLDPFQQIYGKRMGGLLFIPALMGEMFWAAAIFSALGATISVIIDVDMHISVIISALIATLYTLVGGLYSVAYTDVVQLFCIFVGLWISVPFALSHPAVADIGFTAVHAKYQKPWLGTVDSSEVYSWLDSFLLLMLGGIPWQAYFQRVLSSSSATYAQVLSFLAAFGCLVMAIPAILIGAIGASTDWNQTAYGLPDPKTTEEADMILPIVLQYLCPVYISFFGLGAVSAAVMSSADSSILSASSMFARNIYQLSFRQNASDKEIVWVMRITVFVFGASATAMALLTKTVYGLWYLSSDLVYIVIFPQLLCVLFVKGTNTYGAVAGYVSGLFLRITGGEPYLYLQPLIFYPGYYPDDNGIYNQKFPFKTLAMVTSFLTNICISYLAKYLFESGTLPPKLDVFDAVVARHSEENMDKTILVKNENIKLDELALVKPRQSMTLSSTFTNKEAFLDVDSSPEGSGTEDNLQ
CHT PAM = allosteric activators of human choline transporter CHT. Q9GZV3. CHT-expressing cells, membrane potential dye, choline EC20; active compounds read high; LV-AA mutant CHT in HEK293 cells. B-score at 10 µM. 0.49% of 310,000 active. AID 488977;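 active means initial fluorescence not abnormally high and integrated response B-score, plate-corrected, over 3 SD above library mean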
CHT inh conf = confirmation of human choline transporter CHT inhibitors. CHT-expressing cells, choline membrane potential dye; LV-to-AA substituted CHT, HEK293 cells. 70% of 2,400 active. AID 493221. shares compounds with CHT inh. CHT activity remaining % of control (active compounds read low), % at 10 µM;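 active means choline transporter activity left, mean of duplicates at 10 µM, below buffer-only control mean minus 3 SD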;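 further: depolarization triggered by choline at its EC90 following an EC20 pre-addition; 0% = hemicholinium-3 full block and 100% = buffer-only control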
HEK293 CHT ctr = activity in parental HEK293 cells lacking CHT; shares compounds with CHT inh; membrane potential dye, choline response; active = decrease or increase beyond buffer ±3SD; membrane potential ratio readout (active if shifted either direction beyond buffer ±3SD; no single direction) at 10 µM; 4% of 2,400 active; AID 493222;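 further: parental cells lack the transporter so any hit is non-specific; ratio is peak minus trough fluorescence over baseline after EC90 choline challenge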
The depositor's hits bear a star; i = inactive; / = no result given.

SMILES	proCasp7 act	proCasp3 act	CHT inh	CHT PAM	CHT inh conf	HEK293 CHT ctr
OCCN1CCN(CCCN2c3ccccc3Sc3ccc(Cl)cc32)CC1	10	7	i	i	/	/
CC1CCCN(C(=O)c2ccc(CNc3c(N4CCCCC4)c(=O)c3=O)cc2)C1 (stereo unspecified)	-1	4	i	i	/	/
CC#CCN(CC#CC)S(=O)(=O)c1ccc(-n2cnnn2)c(OC)c1	3	-7	-6.8*	i	59%*	i
O=C(c1cc(C2CC2)on1)N1CCN(c2ccccc2)CC1	-1	-8	i	i	/	/
Cc1ccc(N(Cc2cc(=O)[nH]c3ccccc23)C(=O)CCl)c(C)c1	11	7	i	i	/	/
O=C(c1ccco1)N1CCC(c2nc(-c3ccc(F)cc3)no2)CC1	-5	0	i	i	/	/
O=C(NNc1cc(Br)c(O)c(Br)c1)c1ccccc1	-18	2	-7.4*	i	47%*	i
O=C(O)c1ccc(N/N=C/c2ccc(-c3ccccc3Cl)o2)cc1	-68	-29	i	i	/	/
CCCCn1c(N)c(N(CCC)C(=O)C2CCCC2)c(=O)[nH]c1=O	-1	3	/	/	/	/
O=C(C1CCCN(c2ncnc3c2nc2n3CCCCC2)C1)N1CCN(c2cccc(Cl)c2)CC1 (stereo unspecified)	-1	5	-10*	i	47%*	i
CC1Cc2ccccc2N1C(=O)CCS(=O)(=O)c1ccc2c(c1)NC(=O)CS2 (stereo unspecified)	8	9	-5*	i	i	i
C[C@H](CO)N1C[C@H](C)[C@@H](CN(C)Cc2ccc(C(=O)O)cc2)Oc2c(NS(=O)(=O)c3cn(C)cn3)cccc2C1=O	9	-1	/	/	/	/
O=C(Nc1cccnc1)c1ccc(COc2ccccc2Cl)o1	23	-8	-7.3*	i	56%*	i
CCCCn1c(SCC(=O)N2c3ccccc3CCc3ccccc32)nc2c1c(=O)n(C)c(=O)n2C	-9	-12	i	i	/	/
CC(=O)Nc1cccc(-c2cn3ccc(C)cc3n2)c1	4	0	i	i	/	/
CC(C)Oc1ccc(/C(O)=C2/C(=O)C(=O)N(CCN3CCNCC3)C2c2cccc([N+](=O)[O-])c2)cc1 (stereo unspecified)	0	0	i	i	/	/
O=C(c1ccc2c(c1)OCO2)C1CCCN(Cc2cc(F)ccc2-n2cccn2)C1 (stereo unspecified)	-2	9	i	i	/	/
CCCOc1ccc(C(CC(=O)O)NC(=O)CC(c2ccccc2)c2ccccc2)cc1 (stereo unspecified)	4	1	-6.8*	i	24%*	i
CCCc1cc(=O)[nH]c(SCc2nc3ccccc3s2)n1	6	3	-5*	i	66%*	i
Cc1nc(N2CCCCC2C)c2c(C)c(C(=O)Nc3ccccc3C(F)(F)F)sc2n1 (stereo unspecified)	9	-1	-7.5*	i	i	i
CCOC(=O)N1CCN(C(=O)CCCn2c(=S)[nH]c3ccsc3c2=O)CC1	5	0	-12*	i	6.4%*	i
CC(NC(=O)c1ccc(F)cc1)c1ccc2c(c1)CCCC2 (stereo unspecified)	5	-1	-6.2*	i	41%*	i
O=C(C1CCN(S(=O)(=O)c2ccc3ccccc3c2)CC1)N1CCN(c2ncccn2)CC1	6	2	-6*	i	39%*	i
O=C(NCCc1ccccc1)c1ccc2c(=O)[nH]c3c(C(=O)NCC4CCCO4)sc(=S)n3c2c1 (stereo unspecified)	-2	-3	-10*	i	-19%*	i
O=C(Nc1ccc(S(=O)(=O)NC2=NCCCCC2)cc1)C1COc2ccccc2O1 (stereo unspecified)	18	7	-5.1*	i	40%*	i
SMILES	proCasp7 act	proCasp3 act	CHT inh	CHT PAM	CHT inh conf	HEK293 CHT ctr
O=c1c(-c2ccc(O)cc2O)coc2cc(O)cc(O)c12	-3	-3	i	i	/	/
COC(=O)c1ccc2c(=O)n(CCN3CCOCC3)c(=S)[nH]c2c1	4	7	i	i	/	/
N=c1c2c(n(Cc3ccc([N+](=O)[O-])cc3)c3c1CCC3)CCCC2	-2	2	i	i	/	/
CC(=O)C(Sc1nc(N(C)C)nc(N(C)C)n1)C(=O)Nc1ccccc1 (stereo unspecified)	-1	0	i	i	/	/
CCCOc1ncnc2c1[nH]c1ccccc12	1	-4	i	i	/	/
CCN(C[C@H]1N[C@@](CC)(C(=O)OC)[C@H]2C(=O)N(C)C(=O)[C@@H]12)C(=O)c1ccccc1	-4	-7	/	/	/	/
CC1CCCCN1C(=O)c1ccc(C(=O)Nc2ccc(F)cc2)cc1 (stereo unspecified)	2	3	-6.4*	i	45%*	i
O=c1oc2ccccc2cc1-c1cn2ccccc2n1	-9	-16	i	i	/	/
O=C(C[n+]1cccc(Br)c1)c1cccs1	3	-3	-9.2*	i	26%*	i
Nc1ncc(Br)cc1S(=O)(=O)Nc1cc(C(F)(F)F)cc(C(F)(F)F)c1	5	7	-12*	i	29%*	i
COC(CNC(=O)C(=O)NCC1CCCN1S(=O)(=O)c1cccs1)OC (stereo unspecified)	0	-7	i	i	/	/
O=C(CSCc1cnn(-c2ccccc2)c1-n1cccc1)NCc1cccs1	-4	1	-6.5*	i	i	i
COc1ccc(CNS(=O)(=O)c2ccc3c(c2)CC(C)N3C(=O)C2CC2)cc1 (stereo unspecified)	2	-8	-5*	i	i	i
O=C(Nc1cccnc1)c1ccc(Cl)c(S(=O)(=O)N2CCCC2)c1	1	0	i	i	/	/
CCCn1c(=O)c2sccc2n2c(CCCC(=O)NCC3CCCO3)nnc12 (stereo unspecified)	5	8	i	i	/	/
COc1ccc2c(CC(=O)NNC(=O)c3ccc(O)cc3)coc2c1	8	-1	/	/	/	/
O=C(OCc1nc2ccsc2c(=O)[nH]1)c1cc(Br)c(Br)s1	2	-1	-7.7*	i	64%*	i
CC(=O)c1c(C)[nH]c(C(=O)OCC(=O)Nc2nnc(-c3ccccc3)o2)c1C	6	7	/	/	/	/
Clc1ccccc1-c1nnc(CNC2CC2)o1	-1	-4	i	i	/	/
CC1=C([N+](=O)[O-])C(c2ccc(Cl)cc2)NC(=O)N1 (stereo unspecified)	0	8	i	i	/	/
Cc1noc(NS(=O)(=O)c2ccc(NC(=O)COc3ccc(Cl)cc3Cl)cc2)c1C	-1	-3	-6.4*	i	39%*	i
Cc1ccc(N2C(=O)N(CC(=O)Nc3ccc([N+](=O)[O-])cc3)C(=O)C2C)cc1 (stereo unspecified)	-7	3	i	i	/	/
